Laboratory results as given in ChEMBL document CHEMBL1151261, “Antineoplastic agents. 509: synthesis of fluorcombstatin phosphate and related 3-halostilbenes(1)” (J Nat Prod, 2005).
In brackets after ≈: the same amount, converted by molar mass.

Experiments:
SF-268 = experiment: Cytotoxicity against human SF268 cells after 48 hrs by sulforhodamine B assay; type: functional; details: SF-268, 48 h
Method in brief: (§1)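 Human tumor lines exposed to compound for 48 h, then fixed with trichloroacetic acid and stained with sulforhodamine B (NCI standard protocol); optical density read on a microplate reader. GI50 is the concentration giving a 50% reduction in net protein increase, calculated from optical density data.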

NCI-H460 = experiment: Cytotoxicity against human NCI-H460 cells after 48 hrs by sulforhodamine B assay; type: functional; details: NCI-H460, 48 h; method in brief: as §1
DU-145 = experiment: Cytotoxicity against human DU145 cells after 48 hrs by sulforhodamine B assay; type: functional; details: DU-145, 48 h; method in brief: as §1
MCF7 = experiment: Cytotoxicity against human MCF7 cells after 48 hrs by sulforhodamine B assay; type: functional; details: MCF7, 48 h; method in brief: as §1
KM-20L2 = experiment: Cytotoxicity against human KM20L2 cells after 48 hrs by sulforhodamine B assay; type: functional; details: KM-20L2, 48 h; method in brief: as §1
P388 = experiment: Cytotoxicity against mouse P388 cells after 48 hrs by Coulter particle counting; details: P388, 48 h, read-out: ED50 (the source's name)
BXPC-3 = experiment: Cytotoxicity against human BxPC3 cells after 48 hrs by sulforhodamine B assay; type: functional; details: BXPC-3, 48 h; method in brief: as §1

Compound	GI50 (SF-268) [µg/mL]	GI50 (NCI-H460) [µg/mL]	GI50 (DU-145) [µg/mL]	GI50 (MCF7) [µg/mL]	GI50 (KM-20L2) [µg/mL]	EC50 (P388) [µg/mL]	GI50 (BXPC-3) [µg/mL]
COc1ccc(/C=C\c2cc(N)c(OC)c(OC)c2)cc1N	0.076 (≈ 0.253 µM)	0.014 (≈ 0.0466 µM)	0.044 (≈ 0.146 µM)	< 0.01	0.03 (≈ 0.0999 µM)	0.036 (≈ 0.12 µM)	0.053 (≈ 0.176 µM)
COc1ccc(/C=C\c2cc(OC)c(OC)c([N+](=O)[O-])c2)cc1[N+](=O)[O-]	0.59 (≈ 1.64 µM)	0.24 (≈ 0.666 µM)	0.34 (≈ 0.944 µM)	0.37 (≈ 1.03 µM)	0.27 (≈ 0.749 µM)	> 10	0.39 (≈ 1.08 µM)
COc1ccc(/C=C\c2cc(Br)c(OC)c(OC)c2)cc1OP(=O)([O-])[O-].[Na+].[Na+]	0.0034	0.0028	0.0046	0.0041	0.23	< 0.01	0.093
C1CCNCC1.C1CCNCC1.COc1ccc(/C=C\c2cc(F)c(OC)c(OC)c2)cc1OP(=O)(O)O	0.0075	0.022	0.011	0.011	> 1	0.004	0.39
COc1cc(/C=C\c2ccc(OC)c(OP(=O)([O-])[O-])c2OP(=O)([O-])[O-])cc(OC)c1OC.[Na+].[Na+].[Na+].[Na+]	0.036	0.038	0.034	0.024	0.53	< 0.01	1.5
COc1ccc(/C=C/c2cc(Cl)c(OC)c(OC)c2)cc1O	0.048 (≈ 0.15 µM)	0.034 (≈ 0.106 µM)	0.038 (≈ 0.118 µM)	0.041 (≈ 0.128 µM)	1.4 (≈ 4.36 µM)	0.027 (≈ 0.0842 µM)	0.59 (≈ 1.84 µM)
COc1ccc(/C=C\c2cc(O)c(OC)c(OC)c2)cc1N	0.04 (≈ 0.133 µM)	0.03 (≈ 0.0996 µM)	0.035 (≈ 0.116 µM)	0.06 (≈ 0.199 µM)	0.39 (≈ 1.29 µM)	0.0174 (≈ 0.0577 µM)	0.37 (≈ 1.23 µM)
COc1ccc(/C=C\c2cc(O)c(OC)c(OC)c2)cc1O	0.0083 (≈ 0.0275 µM)	0.19 (≈ 0.628 µM)	0.0043 (≈ 0.0142 µM)	0.49 (≈ 1.62 µM)	1.2 (≈ 3.97 µM)	0.26 (≈ 0.86 µM)	2.3 (≈ 7.61 µM)
COc1ccc(/C=C\c2cc(Br)c(OC)c(OC)c2)cc1OP(=O)([O-])[O-].[Rb+].[Rb+]	0.023	0.041	0.042	0.043	2.6	< 0.01	0.56
COc1ccc(/C=C\c2cc(Br)c(OC)c(OC)c2)cc1OP(=O)([O-])[O-].[Mg+2]	0.0053	0.0039	0.0045	0.0045	0.27	< 0.01	0.074
C1COCCN1.C1COCCN1.COc1ccc(/C=C\c2cc(F)c(OC)c(OC)c2)cc1OP(=O)(O)O	0.0087	0.005	0.0046	0.0079	> 1	0.015	0.73
COc1ccc(/C=C\c2cc(O)c(OC)c(OC)c2)cc1[N+](=O)[O-]	0.62 (≈ 1.87 µM)	0.31 (≈ 0.936 µM)	0.39 (≈ 1.18 µM)	0.49 (≈ 1.48 µM)	1.8 (≈ 5.43 µM)	0.402 (≈ 1.21 µM)	2.5 (≈ 7.55 µM)
COc1ccc(/C=C\c2cc(Br)c(OC)c(OC)c2)cc1OP(=O)([O-])[O-].[K+].[K+]	0.0032	0.0029	0.0028	0.0035	0.24	< 0.01	0.2
